The source of these data is ChEMBL document CHEMBL1123033, “Synthesis and antiherpes simplex virus activity of 9-[(1,3-dihydroxy-2-propylthio)methyl]guanine” (1985).

The source made the active and inactive calls. The rule behind the calls is not given here.

In one assay the test system is Human alphaherpesvirus 1. Nature of the assay: In vitro antiviral and anticellular activity was evaluated against herpes simplex virus HSV-1 (F strain) in vero cells tissue culture. The class given is functional. Conditions: Human alphaherpesvirus 1, Vero; read-out: ID50 (the source's name). The essentials: (§1)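 Plaque reduction assay in Vero cells infected with HSV; cells exposed to the nucleoside analogue. ID50 is the dose giving a 50% drop in plaque count relative to untreated controls.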

Assay [1] concerns Mus musculus. Nature of the assay: Effect of subcutaneous dose at 10 mg/kg on HSV-2 induced mortality in mice; 1/16. The class given is functional. The essentials:
(§2)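 Female Swiss-Webster mice (~20 g) infected intraperitoneally with 5 × 10^4 PFU HSV-2 strain G (~10 LD50), then dosed subcutaneously once daily (24-h intervals) for 4 days starting 24 h post-infection, with a saline group run alongside. Read-out is survivors/total (15–16 mice per group) with percent survivors; probability by Fisher exact test.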

Assay [2] has as its system Mus musculus. Nature of the assay: Effect of subcutaneous dose at 10 mg/kg on HSV-2 induced mortality in mice. The class given is functional. The essentials: as §2
The test system of assay [3] is Mus musculus. Nature of the assay: Effect of subcutaneous dose at 30 mg/kg on HSV-2 induced mortality in mice. The class given is functional. Put shortly:
as §2

In the next assay the test system is Vero. Nature of the assay: In vitro antiviral and anticellular activity was evaluated against vero cells in tissue culture. The class given is functional. Conditions: Chlorocebus sabaeus, read-out: ID50 (the source's name). Put shortly: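 Anticellular activity measured by cell proliferation assay in uninfected Vero cells.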
In assay [4] the test system is Mus musculus. Nature of the assay: (§3) Mean survival time of HSV-2 induced mortality in mice was determined when the 10 mg/Kg of compound was administered subcutaneously. The class given is functional, organism-based. Put shortly:
(§4)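 Mice (female Swiss-Webster, ~20 g) challenged intraperitoneally with 5 × 10^4 PFU HSV-2 strain G (~10 LD50); subcutaneous dosing once daily for 4 days, first dose 24 h after infection, with a saline group run alongside. Mean survival time in days ± standard deviation; probability by Mann-Whitney u-test.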

In assay [5] the test system is Mus musculus. Nature of the assay: Effect of subcutaneous dose at 100 mg/kg on HSV-2 induced mortality in mice; 8/15. The class given is functional. The essentials:
as §2

For assay [6], the system named is Human alphaherpesvirus 2. Nature of the assay: In vitro antiviral and anticellular activity was evaluated against herpes simplex virus HSV-2 (G strain) in vero (HSV-2 G ) cells. The class given is functional. Conditions: Human alphaherpesvirus 2, Vero; read-out: ID50 (the source's name). The essentials: as §1
For assay [7], the system named is Mus musculus. Nature of the assay: Effect of subcutaneous dose at 30 mg/kg on HSV-2 induced mortality in mice; 2/16. The class given is functional. Put shortly: as §2
Assay [8] has as its system Mus musculus. Nature of the assay: Mean survival time of HSV-2 induced mortality in mice was determined when the 30 mg/Kg of compound was administered subcutaneously; NS means not significant. The class given is functional, organism-based. The essentials: as §4
The next assay relates to Human betaherpesvirus 5. Nature of the assay: In vitro antiviral and anticellular activity was evaluated against human cytomegalovirus (HCMV AD 169) in […]. Conditions: read-out: ID50 (the source's name). The class given is functional. The essentials:
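Plaque reduction assay in MRC-5 cells infected with HCMV and treated with the nucleoside analogue. ID50 is the dose cutting plaque numbers by 50% versus untreated controls.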

In assay [9] the test system is Human alphaherpesvirus 2. Nature of the assay: In vitro antiviral and anticellular activity was evaluated against herpes simplex virus HSV-2 (G strain) in vero cells. Conditions: Human alphaherpesvirus 2, Vero; read-out: ID50 (the source's name). The class given is functional. Put shortly:
as §1

For assay [10], the system named is Mus musculus. Nature of the assay: Effect of subcutaneous dose at 10 mg/kg on HSV-2 induced mortality in mice; 7/16. The class given is functional. The essentials: as §2
Assay [11] deals with Mus musculus. The assay is described as §3. The class given is functional. Put shortly: as §4
For assay [12], the system named is Mus musculus. Nature of the assay: Effect of subcutaneous dose at 30 mg/kg on HSV-2 induced mortality in mice; 12/16. The class given is functional. The essentials: as §2
Assay [13] relates to Mus musculus. Nature of the assay: Effect of subcutaneous dose at 30 mg/kg on HSV-2 induced mortality in mice(value in parentheses denotes probability. The class given is functional. Put shortly: as §2
For assay [14], the system named is Mus musculus. Nature of the assay: Effect of subcutaneous dose at 3 mg/kg on HSV-2 induced mortality in mice; 4/16. The class given is functional. The essentials: as §2
Assay [15] concerns Mus musculus. Nature of the assay: Mean survival time of HSV-2 induced mortality in mice was determined when the 3 mg/Kg of compound was administered subcutaneously; NS means not significant. The class given is functional, organism-based. The essentials: as §4
The subject of assay [16] is Mus musculus. Nature of the assay: Effect of subcutaneous dose at 3 mg/kg on HSV-2 induced mortality in mice. The class given is functional. The essentials:
as §2

Turning to `Nc1nc(O)c2ncn(C[S+]([O-])C(CO)CO)c2n1` (centres undefined), in the assay with Human alphaherpesvirus 1, the IC50 is 25 µM.

As for `Nc1nc(O)c2ncn(CSC(CO)CO)c2n1`, the Survivors is listed as 1 in the assay on Mus musculus [1], 8 with Mus musculus [5] and 2 in the assay on Mus musculus [7]. The Mean survival time worked out at 9.7 days with Mus musculus [2] and 9.4 days in the assay on Mus musculus [3]. Moreover, the IC50 in the assay on Vero stood at 900 µM; in the assay on Human alphaherpesvirus 1 it was 0.9 µM; in the assay on Human alphaherpesvirus 2 [6], 8 µM; in the assay with Human betaherpesvirus 5 it was 80 µM. Also, the Mean survival time result in the assay on Mus musculus [4] and with Mus musculus [8] was “inactive” throughout.

As for `Nc1nc(O)c2ncn(CS(=O)(=O)C(CO)CO)c2n1`, in the assay with Human alphaherpesvirus 1, the IC50 was determined as 40 µM.

As to `Nc1nc2c(ncn2COCCO)c(=O)[nH]1` [ACYCLOVIR], the IC50 was 1100 µM with Vero, 0.4 µM in the assay with Human alphaherpesvirus 1, 1.5 µM in the assay with Human alphaherpesvirus 2 [9] and 100 µM in the assay on Human betaherpesvirus 5.

With `Nc1nc2c(ncn2COC(CO)CO)c(=O)[nH]1` [GANCICLOVIR], the Survivors turned out to be 7 in the assay on Mus musculus [10], 12 in the assay on Mus musculus [12] and 4 in the assay with Mus musculus [14]. Further, the Mean survival time is less than 0.001 in the assay on Mus musculus [11], 12.4 days with Mus musculus [2], 13.8 days in the assay with Mus musculus [13] and 11.2 days with Mus musculus [16]. Also, the IC50 in the assay on Vero came out at 500 µM; in the assay on Human alphaherpesvirus 1 it was 0.3 µM; in the assay on Human alphaherpesvirus 2 [9] it was 1.3 µM; in the assay on Human betaherpesvirus 5 it was 6 µM. For the same compound, in the assay with Mus musculus [15], the Mean survival time entry was “inactive”.
